In paper PMC4191586 (Journal of Medicinal Chemistry, 2014):
Entries after “also recorded” stand apart in the source; their conditions may differ. Read-outs that look alike come from different tables or passages of the source.

Tests used:
FRβ = FRβ (Homo sapiens, UniProt P14207); assay: Competitive [3H]folic acid binding assay, FRβ in D4 cells; conditions: 50 nM [3H]folic acid, folic acid = 1
Method in brief: (§1)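 Cells plated 48 h ahead (~5 × 10^6) were acid-stripped of bound folate (pH 3.5 acetate/NaCl) and washed in ice-cold HEPES saline, pH 7.4. They were then incubated 15 min at 0 °C with 50 nM [3H]folic acid (0.5 Ci/mmol) across a range of unlabeled ligand concentrations. After NaOH lysis, bound label was read as pmol/mg protein.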

FRα = FRα (Homo sapiens, UniProt P15328); assay: Competitive [3H]folic acid binding assay, FRα in RT16 cells; conditions: 50 nM [3H]folic acid, folic acid = 1
Chain of FRα (P15328 25-257): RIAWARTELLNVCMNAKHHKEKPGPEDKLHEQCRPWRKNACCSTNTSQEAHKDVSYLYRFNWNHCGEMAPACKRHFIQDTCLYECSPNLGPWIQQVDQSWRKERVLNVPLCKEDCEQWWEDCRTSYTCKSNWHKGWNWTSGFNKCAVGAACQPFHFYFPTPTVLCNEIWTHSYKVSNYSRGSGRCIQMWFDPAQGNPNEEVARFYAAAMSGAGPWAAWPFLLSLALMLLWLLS
Method in brief: as §1

[1] = tested on: PC43-10 CHO cells (express human RFC); assay: Growth inhibition assay, RFC-expressing PC43-10 CHO cells; assay type: cell-based, Chinese hamster; conditions: PC43-10, 96 h, read-out: IC50 RFC PC43-10
[2] = tested on: R2/PCFT4 CHO cells (express human PCFT); assay: Growth inhibition assay, PCFT-expressing R2/PCFT4 CHO cells; assay type: cell-based, Chinese hamster; conditions: R2/PCFT4, pH 7.2, read-out: IC50 PCFT R2/PCFT4
[3] = tested on: D4 CHO cells (express human FRβ); assay: Growth inhibition assay, FRβ-expressing D4 CHO cells; assay type: cell-based, Chinese hamster; conditions: for IC50: CHO, read-out: IC50 FRβ D4; for IC50 FRβ D4: without folic acid, mean (SEM)
Method in brief: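 D4 cells were seeded at ~2500–5000 per well in folate-free RPMI with 10% dialyzed FBS, 2 nM leucovorin and 2 mM L-glutamine. They were exposed to a range of drug concentrations for up to 96 h, with or without 200 nM folic acid in parallel. Viability was read by CellTiter-Blue fluorescence.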

[4] = tested on: KB human nasopharyngeal carcinoma cells (express RFC, FRα, PCFT); assay: Growth inhibition assay, KB human tumor cells; assay type: cell-based; conditions: for IC50: Homo sapiens, read-out: IC50 RFC/FRα/PCFT KB
[5] = tested on: RT16 CHO cells (express human FRα); conditions: read-out: IC50 FRα RT16; without folic acid; mean (SEM); cited from earlier work
[6] = tested on: PC43-10 CHO cells (express human RFC); conditions: mean (SEM), previously published, cited from earlier work
[7] = tested on: FRα- and PCFT-expressing tumor cells; conditions: up; cited from earlier work
GARFTase = target: T1, GARFTase (Homo sapiens, UniProt P22102); assay: In situ GARFTase activity assay in KB cells; assay type: cell-based; conditions: ratio of in situ GARFTase IC50s vs compound 7
T1 sequence (P22102 1-1010): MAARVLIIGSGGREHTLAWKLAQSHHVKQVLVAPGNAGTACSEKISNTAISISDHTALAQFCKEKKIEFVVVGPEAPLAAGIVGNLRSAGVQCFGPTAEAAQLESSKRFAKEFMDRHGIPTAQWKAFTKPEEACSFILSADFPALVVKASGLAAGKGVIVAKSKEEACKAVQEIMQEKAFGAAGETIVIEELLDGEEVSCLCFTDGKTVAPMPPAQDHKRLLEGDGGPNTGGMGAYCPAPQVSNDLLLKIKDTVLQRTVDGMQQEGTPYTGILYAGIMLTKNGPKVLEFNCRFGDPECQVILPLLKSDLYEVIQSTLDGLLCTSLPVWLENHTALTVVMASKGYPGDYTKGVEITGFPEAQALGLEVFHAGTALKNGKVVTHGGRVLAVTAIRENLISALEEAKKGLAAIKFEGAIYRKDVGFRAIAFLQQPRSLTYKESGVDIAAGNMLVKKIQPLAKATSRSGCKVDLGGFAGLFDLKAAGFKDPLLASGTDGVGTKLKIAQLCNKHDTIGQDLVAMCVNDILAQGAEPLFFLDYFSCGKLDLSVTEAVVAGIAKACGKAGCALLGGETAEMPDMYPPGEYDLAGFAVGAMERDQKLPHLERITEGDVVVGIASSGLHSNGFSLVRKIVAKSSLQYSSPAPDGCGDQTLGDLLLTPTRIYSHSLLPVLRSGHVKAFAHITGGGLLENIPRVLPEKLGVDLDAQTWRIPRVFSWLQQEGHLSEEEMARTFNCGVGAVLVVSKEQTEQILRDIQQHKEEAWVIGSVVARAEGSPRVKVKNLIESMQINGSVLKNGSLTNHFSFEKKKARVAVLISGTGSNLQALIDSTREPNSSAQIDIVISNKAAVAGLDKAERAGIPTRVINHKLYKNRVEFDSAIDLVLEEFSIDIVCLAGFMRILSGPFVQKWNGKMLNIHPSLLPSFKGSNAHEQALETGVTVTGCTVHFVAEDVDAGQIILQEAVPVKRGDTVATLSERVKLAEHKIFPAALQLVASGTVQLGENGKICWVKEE

KB cells = assay: Nucleoside/AICA protection of growth inhibition in KB cells; assay type: cell-based, human
Method in brief: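 KB human nasopharyngeal carcinoma cells were grown in complete folate-free RPMI 1640 with 2 nM LCV, with a range of test compound concentrations. Runs had no additions or included 200 nM folic acid, adenosine (60 μM), thymidine (10 μM) or AICA (320 μM). Cell density was read by CellTiter Blue fluorescence and normalized to no-drug cells; experiments were performed in triplicate.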

Chain of FRβ (P14207 17-255): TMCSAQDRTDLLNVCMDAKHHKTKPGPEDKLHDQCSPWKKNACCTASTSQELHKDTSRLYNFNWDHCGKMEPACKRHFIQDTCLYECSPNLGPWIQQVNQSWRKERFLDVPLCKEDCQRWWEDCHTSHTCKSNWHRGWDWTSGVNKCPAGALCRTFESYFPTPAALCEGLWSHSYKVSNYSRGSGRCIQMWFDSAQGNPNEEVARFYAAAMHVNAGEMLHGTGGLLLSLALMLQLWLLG

relative binding affinity to FRα (in words) (FRα)	IC50 [4] [µM]	fold less potent than 7 as GARFTase inhibitor in KB cells (GARFTase) [fold]	fold reduction of KB potency relative to IC50 of 7 ([4]; KB cells, IC50 9 nM vs 0.26 nM)	Compound	relative binding affinity to FRβ (in words) (FRβ)	IC50 [1] [µM]	IC50 [2] [µM]	IC50 [3] [µM]	IC50 FRβ D4 [3]	IC50 [5] [µM]	IC50 RFC PC43-10 [6]	IC50 ([6]; read-out: IC50 RFC PC43-10) [µM]	increase of cell growth inhibition compared to 8 [7] [fold]	effect of AICA on inhibition of KB cell proliferation (KB cells; AICA 320 μM)	effect of adenosine on inhibition of KB cell proliferation (KB cells; adenosine 60 μM)	effect of thymidine on inhibition of KB cell proliferation (KB cells; thymidine 10 μM)
bound avidly to FRα	> 1			CCC[C@H](NC(=O)c1ccc(CCCc2cc3c(=O)[nH]c(N)nc3[nH]2)s1)C(=O)O [Compound 13, (S)-2-({5-[3-(2-Amino-4-oxo-4,7-dihydro-3H-pyrrolo[2,3-d]pyrimidin-6-yl)propyl]thiophene-2-carbonyl}-amino)-pentanoic Acid]	somewhat reduced; also recorded: distinctly reduced binding affinities	> 1	> 1	> 1	complete inactivity							
bound avidly to FRα	> 1			Nc1nc2[nH]c(CCCc3ccc(C(=O)NCCCC(=O)O)s3)cc2c(=O)[nH]1 [Compound 12, 4-({5-[3-(2-Amino-4-oxo-4,7-dihydro-3H-pyrrolo[2,3-d]pyrimidin-6-yl)propyl]thiophene-2-carbonyl}-amino)-butanoic Acid]	somewhat reduced; also recorded: distinctly reduced binding affinities	> 1	> 1	> 1	complete inactivity							
bound avidly to FRα	> 1			Nc1nc2[nH]c(CCCc3ccc(C(=O)N[C@@H](CC(=O)O)C(=O)O)s3)cc2c(=O)[nH]1 [Compound 10, (S)-2-({5-[3-(2-Amino-4-oxo-4,7-dihydro-3H-pyrrolo[2,3-d]pyrimidin-6-yl)-propyl]-thiophene-2-carbonyl}-amino)-butanedioic Acid]		> 1	> 1		substantially reduced activity							
				Nc1nc2[nH]c(CCCc3ccc(C(=O)N[C@@H](CCC(=O)O)C(=O)O)s3)cc2c(=O)[nH]1 [Compound 7, (S)-2-({5-[3-(2-Amino-4-oxo-4,7-dihydro-3H-pyrrolo[2,3-d]pyrimidin-6-yl)-propyl]-thiophene-2-carbonyl}-amino)-pentanedioic Acid]						0.00031	modest inhibition	0.101	~10			
Substantially reduced	> 1			Nc1nc2[nH]c(CCCc3ccc(C(=O)O)s3)cc2c(=O)[nH]1 [Compound 9, 5-[3-(2-Amino-4-oxo-4,7-dihydro-3H-pyrrolo[2,3-d]pyrimidin-6-yl)-propyl]-thiophene-2-carboxylic Acid]	Substantially reduced; also recorded: undetectable binding	> 1	> 1	> 1	completely inactive							
		~6	approximately 35 fold	Nc1nc2[nH]c(CCCc3ccc(C(=O)N[C@@H](CCCC(=O)O)C(=O)O)s3)cc2c(=O)[nH]1 [Compound 11, (S)-2-({5-[3-(2-Amino-4-oxo-4,7-dihydro-3H-pyrrolo[2,3-d]pyrimidin-6-yl)propyl]thiophene-2-carbonyl}-amino)-hexanedioic Acid]	somewhat reduced	> 1	> 1							abolished the inhibitory effects	abolished the inhibitory effects	had no effect
